Values after ≈ are worked out from the molar mass of the structure shown.
Columns and labels:
[1] = tested on: DNA topoisomerase II (Bos taurus); test: Inhibition of calf thymus Topoisomerase-2
[2] = tested on: DNA topoisomerase I (Bos taurus); test: Inhibition of calf thymus Topoisomerase-I
B16 = test: Inhibition of murine B16 Melanoma cell proliferation; type: functional, cell-based, Mus musculus
How it was run: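 Clonogenic assay: B16 melanoma cells (EMEM with 10% FCS, 37 °C, 5% CO2) seeded 200 per dish, attached 20 h, exposed to increasing drug concentrations 24 h, washed, regrown 12 days; methanol-fixed, crystal violet-stained, colonies >50 cells counted. IC50 is concentration giving 50% cloning efficiency versus untreated.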

[3] = biological target: Protein kinase C alpha type (Homo sapiens, UniProt P17252); test: Inhibition of Protein kinase C alpha
How it was run: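 Recombinant PKC-α, partially purified; protamine sulfate substrate without phosphatidylserine or diacylglycerol; γ-33P incorporation measured by spotting aliquots on P81 paper. Compounds serially diluted 10-fold in DMSO/water 50:50. Two independent experiments; IC50 in μM.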

P388 [4] = test: Inhibition of P388 Leukemia cell proliferation; type: functional, cell-based; conditions: Mus musculus
How it was run: (§1)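 P388 murine leukemia cells exposed to a range of drug concentrations for 96 h at 37 °C; viability scored by neutral red staining; IC50 is the concentration giving 50% growth inhibition.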

Bacillus cereus = test: Antimicrobial activity against Bacillus cereus; type: functional
How it was run: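 B. cereus ATCC 14579 in Mueller-Hinton broth pH 7.4, compounds diluted in DMSO across 12 tubes spanning 100 to 0.05 μg/mL; growth read after 24 h at 27 °C; MIC taken as lowest inhibitory concentration. Disk diffusion screen also run: 6 mm paper disks carrying 300 μg drug in DMSO, 24 h at 27 °C.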

P388 [5] = test: Inhibition of P388 murine leukemia cell proliferation; type: functional, cell-based; conditions: Mus musculus
How it was run: as §1

| Compound | MIC [1] | MIC [2] | IC50 (B16; b16) | IC50 [3] | other results |
| --- | --- | --- | --- | --- | --- |
| CN1C(=O)c2c(c3c4ccccc4n(C4OC(CO)C(O)C(O)C4O)c3c3[nH]c4ccccc4c23)C1=O (stereo in doubt; 9) [listing 1 of 2 here] | > 20 µM | 6 µM (≈ 3.01 µg/mL) | – | – | – |
| CN1C(=O)c2c(c3c4ccccc4n(C4OC(CO)C(O)C(O)C4O)c3c3[nH]c4ccccc4c23)C1=O (stereo in doubt; 8) [listing 1 of 2 here] | > 20 µM | 2 µM (≈ 1 µg/mL) | – | – | – |
| CC1OC(n2c3ccccc3c3c4c(c5c6ccccc6[nH]c5c32)C(=O)N(C)C4=O)C(O)C(O)C1O (stereo in doubt; 14) [listing 1 of 2 here] | > 20 µM | 2 µM (≈ 0.971 µg/mL) | – | – | – |
| CC1OC(n2c3ccccc3c3c4c(c5c6ccccc6[nH]c5c32)C(=O)N(C)C4=O)C(O)C(O)C1O (stereo in doubt; 13) [listing 1 of 2 here] | > 20 µM | > 20 µM | – | – | – |
| CN1C(=O)c2c(c3c4ccccc4n(C4OC(CO)C(O)C(O)C4O)c3c3[nH]c4ccccc4c23)C1=O (stereo in doubt; 7) [listing 1 of 2 here] | – | – | 0.52 µM | 59 µM | IC50 (P388 [4]): 6 µM; MIC (Bacillus cereus; Bacillus cereus, read-out: MIC): 6.2 µM (≈ 3.11 µg/mL) |
| CC1OC(n2c3ccccc3c3c4c(c5c6ccccc6[nH]c5c32)C(=O)N(C)C4=O)C(O)C(O)C1O (stereo in doubt; 13) [listing 2 of 2 here] | – | – | 4.75 µM | 82 µM | MIC (Bacillus cereus): 103 µM (≈ 50 µg/mL) |
| CN1C(=O)c2c(c3c4ccccc4n(C4OC(CO)C(O)C(O)C4O)c3c3[nH]c4ccccc4c23)C1=O (stereo in doubt; 10) [listing 1 of 2 here] | > 20 µM | 0.6 µM (≈ 0.301 µg/mL) | – | – | – |
| CC1OC(n2c3ccccc3c3c4c(c5c6ccccc6[nH]c5c32)C(=O)N(C)C4=O)C(O)C(O)C1O (stereo in doubt; 14) [listing 2 of 2 here] | – | – | – | > 100 µM | IC50 (B16; Mus musculus, B16): 3.75 µM; IC50 (P388 [4]): 6.2 µM; MIC (Bacillus cereus): 3.1 µM (≈ 1.51 µg/mL) |
| CN1C(=O)c2c(c3c4ccccc4n(C4OC(CO)C(O)C(O)C4O)c3c3[nH]c4ccccc4c23)C1=O (stereo in doubt; 9) [listing 2 of 2 here] | – | – | – | 62 µM | – |
| CN1C(=O)c2c(c3c4ccccc4n(C4OC(CO)C(O)C(O)C4O)c3c3[nH]c4ccccc4c23)C1=O (stereo in doubt; 10) [listing 2 of 2 here] | – | – | 5.4 µM | 99 µM | – |
| CN1C(=O)c2c(c3c4ccccc4n(C4OC(CO)C(O)C(O)C4O)c3c3[nH]c4ccccc4c23)C1=O (stereo in doubt; 7) [listing 2 of 2 here] | > 20 µM | > 20 µM | – | – | – |
| CO[C@H]1[C@H](O)[C@@H](O)[C@H](n2c3c(Cl)cccc3c3c4c(c5c6cccc(Cl)c6[nH]c5c32)C(=O)N(C)C4=O)O[C@@H]1CO | – | – | – | > 100 µM | IC50 (B16; Mus musculus, B16): 0.61 µM; IC50 (P388 [4]): 0.6 µM; MIC (Bacillus cereus; Bacillus cereus, read-out: MIC): > 85 µM |
| CO[C@H]1[C@H](O)[C@@H](O)[C@H](n2c3c(Cl)cccc3c3c4c(c5c6cccc(Cl)c6[nH]c5c32)C(=O)NC4=O)O[C@@H]1CO [REBECCAMYCIN] | – | – | – | > 100 µM | MIC (Bacillus cereus; Bacillus cereus, read-out: MIC): 10.9 µM (≈ 6.22 µg/mL); IC50 (P388 [5]): 0.5 µM |
| CO[C@H]1[C@H](O)[C@@H](O)[C@H](n2c3ccccc3c3c4c(c5c6ccccc6[nH]c5c32)C(=O)NC4=O)O[C@@H]1CO | > 19 µM | 1.95 µM (≈ 0.978 µg/mL) | – | > 100 µM | IC50 (P388 [4]): 6.8 µM; MIC (Bacillus cereus; Bacillus cereus, read-out: MIC): > 97 µM |

Now from value to molecule, other results behind:

| MIC [1] | MIC [2] | IC50 (B16; b16) | IC50 [3] | Compound | other results |
| --- | --- | --- | --- | --- | --- |
| – | – | 75 µM | > 100 µM | CC(=O)OCC1OC(n2c3ccccc3c3c4c(c5c6ccccc6[nH]c5c32)C(=O)N(C)C4=O)C(OC(C)=O)C(OC(C)=O)C1OC(C)=O (stereo in doubt; 6) [listing 1 of 2 here] | – |
| > 15 µM | > 15 µM | – | – | CC(=O)OCC1OC(n2c3ccccc3c3c4c(c5c6ccccc6[nH]c5c32)C(=O)N(C)C4=O)C(OC(C)=O)C(OC(C)=O)C1OC(C)=O (stereo in doubt; 6) [listing 2 of 2 here] | – |
| – | – | 78 µM | – | CC(=O)OCC1OC(n2c3ccccc3c3c4c(c5c6ccccc6[nH]c5c32)C(=O)N(C)C4=O)C(OC(C)=O)C(OC(C)=O)C1OC(C)=O (stereo in doubt; 4) [listing 1 of 2 here] | IC50 (P388 [4]): > 15 µM; MIC (Bacillus cereus; Bacillus cereus, read-out: MIC): > 74 µM |
| > 15 µM | > 15 µM | – | – | CC(=O)OCC1OC(n2c3ccccc3c3c4c(c5c6ccccc6[nH]c5c32)C(=O)N(C)C4=O)C(OC(C)=O)C(OC(C)=O)C1OC(C)=O (stereo in doubt; 4) [listing 2 of 2 here] | – |
| > 15 µM | > 15 µM | – | – | CC(=O)OCC1OC(n2c3ccccc3c3c4c(c5c6ccccc6[nH]c5c32)C(=O)N(C)C4=O)C(OC(C)=O)C(OC(C)=O)C1OC(C)=O (stereo in doubt; 3) [listing 1 of 2 here] | – |
| – | – | 3.3 µM | > 100 µM | CN1C(=O)c2c(c3c4ccccc4n(C4OC(CO)C(O)C(O)C4O)c3c3[nH]c4ccccc4c23)C1=O (stereo in doubt; 8) [listing 2 of 2 here] | MIC (Bacillus cereus): 12.4 µM (≈ 6.22 µg/mL) |
| – | 0.6 µM (≈ 0.309 µg/mL) | – | > 100 µM | CO[C@H]1[C@H](O)[C@@H](O)[C@H](n2c3ccccc3c3c4c(c5c6ccccc6[nH]c5c32)C(=O)N(C)C4=O)O[C@@H]1CO | IC50 (B16; Mus musculus, B16): 1.06 µM; IC50 (P388 [4]): 0.7 µM; MIC (Bacillus cereus; Bacillus cereus, read-out: MIC): 1.55 µM (≈ 0.799 µg/mL) |
| > 15 µM | > 15 µM | – | – | CC(=O)OCC1OC(n2c3ccccc3c3c4c(c5c6ccccc6[nH]c5c32)C(=O)N(C)C4=O)C(OC(C)=O)C(OC(C)=O)C1OC(C)=O (stereo in doubt; 5) | – |
| – | – | 2.5 µM | > 100 µM | CC(=O)OCC1OC(n2c3ccccc3c3c4c(c5c6ccccc6[nH]c5c32)C(=O)N(C)C4=O)C(OC(C)=O)C(OC(C)=O)C1OC(C)=O (stereo in doubt; 3) [listing 2 of 2 here] | – |
